Sampled rows, rich in hits. Any-hit rate of the full collection: about 3.4%.
zfTRPN1 agonist = activates the zebrafish TRPN1 channel | activation, % at 3 µM | HEK293 zebrafish TRPN1-YFP, Fluo-8 calcium fluorescence; 100% = response to 87 µM carbachol | 0.18% of 220,000 active;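 active means activation above its plate's cutoff, the mean activation of test wells on that plate plus 3 SD, cut at about 19% in these data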;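 further: 0% = DMSO alone and 100% = 87 µM carbachol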
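Material: zebrafish TRPN1-YFP in HEK293 cells; Doses: single test compound dose, 3 µM nominal, 0.3% DMSO; Timing: dye loading 1 h at 37 °C, then 30 min room temperature; Technique: intracellular calcium fluorescence with Fluo-8; Benchmarks: high carbachol 87 µM, low DMSO alone.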
TRPML3 agonist = activates the human TRPML3 channel; Q8TDD5; HEK293 TRPML3-YFP, Fluo-8 calcium fluorescence; 100% = the carbachol control signal; activation, % at 3 µM; 0.29% of 220,000 active;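 active means activation above its plate's cutoff, the mean activation of the plate's test wells plus 3 SD, cut at about 12% in these data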;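 further: 0% = DMSO only wells and 100% = carbachol wells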
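Material: TRPML3-YFP stable HEK293 cells | Dosing: One concentration, 3 µM nominal, 0.3% DMSO | Timing: 125 s total fluorescence read per well | Technique: Fluo-8 calcium dye fluorescence, ex 470-495, em 515-575 nm | Measure: Percent activation from peak-to-basal fluorescence ratio, scaled between DMSO and carbachol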
GPR7 antagonist = blocks human GPR7 receptor signaling | P48145 | inhibition, % at 4.4 µM | AID 1861 | GPR7-expressing cells, fluorescence antagonist assay | 1.1% of 290,000 active; in the data active means inhibition above about 16%, passing the limit was not always enough;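 further: cells stimulated with the agonist NPW; 0% = agonist with vehicle and 100% = vehicle without agonist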
Target sequence (P48145 whole entry, looked up): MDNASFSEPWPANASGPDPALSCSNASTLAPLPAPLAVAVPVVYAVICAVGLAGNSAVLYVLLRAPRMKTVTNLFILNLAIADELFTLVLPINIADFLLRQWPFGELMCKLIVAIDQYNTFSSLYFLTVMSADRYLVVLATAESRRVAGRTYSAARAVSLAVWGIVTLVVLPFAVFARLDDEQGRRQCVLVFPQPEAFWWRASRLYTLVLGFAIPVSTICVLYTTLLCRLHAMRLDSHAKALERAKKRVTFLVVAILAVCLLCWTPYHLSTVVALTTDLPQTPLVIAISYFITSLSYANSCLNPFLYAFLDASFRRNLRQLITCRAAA
LANA-H2A inh = blocks KSHV LANA binding to histone H2A/H2B | 0.6% of 320,000 active | cell-free LANA-H2A/H2B peptide, fluorescence polarization | AID 2629 | Q9QR71 | inhibition, % (concentration not given with the values); in the data active means inhibition mostly above about 10%, no sharp cut-off; inactive means mostly below about 6.7%
TAAR1 antag = human TAAR1 antagonism; Q96RJ0; CHO RD-HGA16 TAAR1, Fluo-8 calcium fluorescence, antagonist; inhibition, % at 3 µM; 1.5% of 360,000 active;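 active means inhibition above a per-plate cutoff, the mean inhibition of test compounds on that plate plus 3 SD, cut at about 49% in these data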;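 further: 0% = DMSO plus EC80 beta-PEA response and 100% = DMSO alone without agonist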
Target sequence (Q96RJ0 whole entry, looked up): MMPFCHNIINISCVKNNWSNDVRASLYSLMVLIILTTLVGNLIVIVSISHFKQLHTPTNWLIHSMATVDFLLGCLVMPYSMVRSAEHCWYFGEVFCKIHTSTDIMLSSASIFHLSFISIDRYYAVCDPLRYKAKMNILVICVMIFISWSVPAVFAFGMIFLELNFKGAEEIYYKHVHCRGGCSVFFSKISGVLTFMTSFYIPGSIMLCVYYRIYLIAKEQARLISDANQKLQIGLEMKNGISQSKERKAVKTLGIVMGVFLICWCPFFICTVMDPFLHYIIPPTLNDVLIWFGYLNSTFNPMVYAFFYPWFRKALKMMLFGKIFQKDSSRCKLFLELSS
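Test system: CHO RD-HGA16 cells bearing hTAAR1 | Reagent: β-PEA, EC80 | Compound dosing: 3 µM, single point | Schedule: Dye loading 75 min at 37 °C, then 30 min room temperature | Signal: Calcium fluorescence with Fluo-8 | Evaluation: Percent inhibition of PEA-evoked calcium signal, max/basal emission ratio | Control set: DMSO-only wells and EC80 β-PEA-stimulated wells | Repeats: Singlicate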
TAAR1 ag = agonists of human TAAR1; Q96RJ0; CHO RD-HGA16 TAAR1, Fluo-8 calcium fluorescence; vehicle wells 0%, saturating PEA agonist 100%; activation, % at 3 µM; 0.99% of 360,000 active;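 active means activation above the mean activation of all test compounds in the run plus 3 SD, cut at about 38% in these data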
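Signal – calcium-sensitive Fluo-8 signal, excitation 470-495, emission 515-575 nm · System – RD-HGA16 (CHO) cells co-expressing Gα16 and hTAAR1 · Incubation – 17-24 h seeding, 75 min 37 °C dye, 30 min RT · Compound dosing – 3 µM single concentration · Repeats – no replicates (n 1)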
The depositor's hits bear a star; · = not tested or not shown; + = active, no number.

SMILES | zfTRPN1 agonist | TRPML3 agonist | GPR7 antagonist | LANA-H2A inh | TAAR1 antag | TAAR1 ag
Cc1[nH]c2ccccc2c1C(=O)CSc1nc2ccccc2[nH]1 | 3.4 | 1.1 | -2.0 | 4.5 | 54.6* | 14.1
CC(Sc1nnc(C2CC2)n1C1CC1)C(=O)Nc1cccc(S(=O)(=O)N2CCOCC2)c1 (stereo not given) | · | · | · | 18.4* | -15.3 | 0.4
COc1cccc(NC(=O)c2cc(-c3cccnc3)nc3c(Cl)cccc23)c1 | -1.4 | 0.2 | -10.6 | 2.0 | 56.7* | 14.2
O=C(N/N=C/c1ccc(O)cc1)Nc1cccc2nsnc12 | 0.3 | -1.0 | -22.0 | 3.9 | 66.9* | 38.2*
Cc1cccc(CSC(Nc2ccc(F)cc2)=C(C#N)C#N)c1 | 25.8* | 18.8* | 10.7 | -4.1 | 26.9 | 7.0
CN(C)CCCNC(=O)c1c(N)[nH]c(C(=O)c2ccc(Br)cc2)c1-c1ccc(Br)cc1 | · | · | · | · | -14.0 | 2.1
CCC1(c2ccccc2)NC(=O)N(CC(=O)N(CC(=O)Nc2ccccc2C(F)(F)F)Cc2ccco2)C1=O (stereo not given) | · | · | · | 3.4 | 18.3 | 44.4*
Cc1cc(NC(=O)C2CC(=O)N(c3cccc(Cl)c3)C2)no1 (stereo not given) | · | · | -8.3 | 11.1* | -1.4 | 1.6
COc1cc(/C=C/c2ccc3cccc(OC)c3n2)c(OC(C)=O)c([N+](=O)[O-])c1 | 0.3 | -1.1 | 15.9 | -2.8 | 48.9* | 7.3
COC(=O)[C@]12CCCCC=C1N(CCc1ccc(OC)c(OC)c1)C(=O)[C@H](CC(=O)N1CCC(c3ccccc3)CC1)C2 | · | · | · | · | 67.0* | 4.7
Cc1ccccc1OCC1CN(CN2CCOCC2)C(=O)O1 (stereo not given) | 2.1 | 0.1 | -6.5 | 23.5* | -5.6 | 2.9
CCOC(=O)c1c(CN2CCN(C)CC2)n(C)c2cc(Br)c(OC)cc12 | 1.7 | 0.1 | 19.1* | -2.6 | 4.7 | 8.2
O=C(CN1CCN(S(=O)(=O)c2ccc(Br)cc2)CC1)Nc1ccc2c(c1)OCO2 | -0.1 | 0.3 | 31.0* | · | -6.4 | 6.6
Cc1ccc(NN2C(=O)C=C(c3ccc(Cl)cc3)C2=O)cc1 | 1.4 | 2.7 | 2.9 | 4.1 | 57.5* | 36.8
COCCCn1c(N)c(-c2nc3ccccc3n2C)c2nc3ccccc3nc21 | 2.2 | 1.8 | -4.8 | -4.2 | 49.2* | 22.5
COc1ccc(S(=O)(=O)N(CC(=O)NCCSc2ccccn2)c2ccccc2)cc1 | · | · | -23.4 | -0.6 | 43.8 | 12.4
O=C(O)CCC(=O)NCCc1cccc(Cl)c1 | -0.2 | 1.3 | 3.8 | 7.6 | 5.9 | 38.2*
CCOc1ccc(N(CC(=O)NC2CCCCC2)C(=O)CNC(=O)c2ccco2)cc1 | 0.6 | 0.2 | -9.0 | 26.1* | -11.7 | 3.0
O=CNc1cc(-c2ccsc2)cn2c(-c3ccccc3)cnc12 | · | · | · | · | 60.2* | 8.4
O=[N+]([O-])c1cc2c(ccc3occc32)o1 | · | · | · | · | 2.2 | -1.8
O=[N+]([O-])c1ccc(N2CCN(c3cccc(Cl)c3)CC2)cn1 | · | · | 20.7* | 8.9 | 7.7 | 6.1
O=C(NC1CC1)c1ccc(-n2cccc2)cc1 | 0.8 | 0.7 | -3.3 | 99.4* | -3.1 | 1.2
COc1ccccc1N=c1oc2cc(O)ccc2cc1C(=O)NCC1CCCO1 (stereo not given) | 0.6 | 1.1 | 11.5 | -1.4 | 20.1 | 11.9
Cc1cccc(C(=O)NC(=S)NNC(=O)c2ccccc2Cl)c1 | 34.4* | 12.6* | 3.2 | -2.5 | 107.1* | 147.7*
Nc1[nH]c(C(=O)c2ccc(Br)cc2)c(-c2ccccc2Cl)c1C(=O)NCCc1c[nH]c2ccccc12 | · | · | · | · | 6.3 | 8.6
SMILES | zfTRPN1 agonist | TRPML3 agonist | GPR7 antagonist | LANA-H2A inh | TAAR1 antag | TAAR1 ag
CCCN1CCCCC(NC(=O)c2ccc(Cl)cc2Cl)C1=O (stereo not given) | · | · | · | · | 12.3 | -1.0
OC(c1cccnc1)c1nc(-c2cccc(F)c2)cs1 (stereo not given) | · | · | · | · | -0.9 | 1.5
COc1ccc(NS(=O)(=O)c2cc(N/C(=N\S(=O)(=O)c3ccccc3)c3ccc(F)cc3)ccc2Cl)cc1 | 1.9 | 0.3 | 34.4* | · | 12.4 | 14.7
COc1ccc(NC(=S)N2CCC(NC(=O)C3CCCCC3)CC2)cc1 | · | · | -4.6 | 2.8 | -14.1 | -1.1
CCc1c(N)nc(N)nc1Nc1ccc(C)c(C)c1 | · | · | · | · | -4.2 | 2.4
CCOC(=O)Nc1cc(=O)c([N+](=O)[O-])c(N)[nH]1 | · | · | · | · | -4.0 | 0.3
CC(C(=O)NC(=O)NC1CCCCC1)N(C)CC(=O)Nc1ccc(F)c(F)c1F (stereo not given) | · | · | · | 3.2 | 1.3 | 3.1
O=C(COC(=O)c1cccc2c1C(=O)c1ccccc1C2=O)NC1CCCCC1 | -1.1 | -0.5 | -5.8 | -0.9 | 49.5* | 6.7
CCCCN1CC(COCc2ccccc2)Oc2cccc(Oc3ccc(F)cc3OC)c2S1(=O)=O (stereo not given) | · | · | · | · | -29.5 | 2.8
O=C(Nc1ncc2c(n1)CC(c1ccco1)CC2=O)c1ccccc1 (stereo not given) | 1.9 | 0.5 | -8.4 | 44.5* | 5.8 | 0.8
Cc1nonc1OCCNCCNc1ccccc1[N+](=O)[O-] | -0.1 | 0.5 | -7.9 | 23.8* | 17.0 | 5.8
COC/C=C/C1=CC2=CC(=O)C(C)(OC(=O)c3cnc4ccccc4n3)C(=O)C2=CN1CCOC (stereo not given) | · | · | · | -2.4 | 0.1 | 3.6
CCCNC(=O)c1ccccc1NC(=O)COc1cccc2c1OC(C)(C)C2 | · | · | · | · | 50.4* | 7.6
CCN1C(=O)CC(C(=O)Nc2ccc(F)cc2)SC1=Nc1ccc2c(c1)OCO2 (stereo not given) | 1.9 | 0.0 | 10.7 | 1.6 | 51.9* | 17.0
COCCCNCCOc1ccc(C(C)(C)c2ccccc2)cc1 | 1.6 | 0.9 | 8.5 | -3.9 | -15.7 | 28.7
CC1(c2ccccc2)CC(C)(C)N(C(N)=O)c2ccccc21 (stereo not given) | · | · | -27.6 | 22.1* | 10.5 | 10.3
CN1CCS/C1=C\C=C1/SC(=S)N(CC(=O)O)C1=O | 30.8* | 9.9 | 7.9 | · | 12.2 | 45.5*
O=C(Nc1ccncc1)Nc1ccncc1 | 2.0 | 1.1 | -7.5 | -8.7 | 1.2 | 1.9
O=C(c1ccc(Cn2c(=O)[nH]c3ccccc3c2=O)cc1)N1CCN(c2ccccn2)CC1 | 3.5 | -0.1 | 1.6 | 2.3 | 41.8 | 9.7
O=C(Nc1ccccc1Br)c1ccccc1-c1ccccc1 | -1.9 | -0.7 | -1.6 | 1.1 | 13.4 | 9.4
Cc1cc(N2CCC(C)CC2)nc(SCC(=O)c2ccccc2)n1 | -2.1 | -0.4 | 5.9 | -0.7 | 53.9* | 19.8

High-throughput results from PubChem.
